Measured values as given in paper PMC3867294 (Biochemical and biophysical research communications, 2013).

How the values were obtained:
[1] = system: LPS-mediated inflammation in rats; assay type: in vivo; conditions: n=3 rats/group
[2] = system: LPS-mediated inflammation in rats; experiment: Protocol 1: plasma cytokines; assay type: in vivo, Sprague-Dawley rats
[3] = system: liver inflammation in endotoxemic rats; experiment: Liver histology; assay type: in vivo, Sprague-Dawley rats; conditions: 2.5 mg/kg mR18L i.p. without LPS; H&E sections; n=3
How it was run: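 Male Sprague-Dawley rats received test compound 2.5 mg/kg i.p., with or without LPS 5 mg/kg i.p. one minute before, and were killed at 2 h. Liver was formalin-fixed, paraffin-embedded, cut at 5 μm and H&E-stained. A blinded pathologist scored it subjectively. Segmented neutrophils were counted at x40, 30 fields from 10 random portal areas. n=3 control, n=4 LPS groups.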

iNOS (NOS2) in rat liver = experiment: iNOS expression in liver tissue by immunoblotting; assay type: in vivo, Sprague-Dawley rats; conditions: 2.5 mg/kg mR18L with 5 mg/kg LPS; 2h post LPS; immunoblot, n=6 in LPS groups; P<0.05 vs LPS alone
[4] = system: endotoxin activity of LPS; experiment: Endotoxin activity in rat plasma by LAL assay, protocol 1; assay type: in vivo, Sprague-Dawley rats; conditions: 2h post 5 mg/kg LPS and 2.5 mg/kg mR18L, n=5-7/group, P<0.05 vs LPS alone
How it was run: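 Adult male Sprague-Dawley rats (322±8 g) got E. coli 026:B6 LPS at 5 mg/kg i.p. and, one minute later, test compound at 2.5 mg/kg i.p. at a different site. Rats were killed at 2 h and the plasma was frozen. Endotoxin activity was read by kinetic-colorimetric LAL assay, n=5–7/group. Groups were compared by one-way ANOVA with Bonferroni, mean±SEM.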

[5] = system: LPS-mediated inflammation in rats; experiment: Protocol 2: mR18L one hour post LPS, rat plasma at 6h post LPS; assay type: in vivo, Sprague-Dawley rats; conditions: 2.5 mg/kg mR18L one hour post 5 mg/kg LPS
How it was run: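 Rats got LPS (E. coli 026:B6, 5 mg/kg i.p.), then test compound 2.5 mg/kg one hour later; n=5/group. Plasma was taken at baseline and 6 h. Measures: cholesterol and triglycerides by kit; IL-6 and IL-10 by ELISA; endotoxin by kinetic LAL. PON1 was read as paraoxon-driven 4-nitrophenol release at 405 nm. Tests: paired t-test vs baseline, unpaired vs LPS.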

[6] = system: atherosclerosis and plasma cholesterol in mouse models; conditions: oral and intravenous administration; cited from earlier work
[7] = cited from earlier work
hepatocytes = conditions: in-vitro; cited from earlier work
[8] = 2.5 mg/kg mR18L i.p. one minute post 5 mg/kg LPS, 2h post LPS, n=5-7 rats/group

Ac-GFRRFLGSWARIYRAFVG-NH2 [mR18L, Ac-G-F-R-R-F-L-G-S-W-A-R-I-Y-R-A-F-V-G-NH2]
tolerance to mR18L ([1]; 1, 2.5 and 5 mg/kg mR18L i.p. one minute post 5 mg/kg LPS i.p.): All rats demonstrated tolerance
LPS-mediated plasma elevation of TNF-α ([1]; starting at the lowest tested dose of 1 mg/kg mR18L i.p., 5 mg/kg LPS): significantly reduced
LPS-mediated elevation of plasma IL-6 [2, 8]: significantly reduced
LPS-mediated elevation of plasma TNF-α [2, 8]: significantly reduced
plasma anti-inflammatory cytokine IL-10 [2, 8]: without significantly reducing
normal levels of TNF-α, IL-6 and IL-10 in rat plasma, mR18L administered alone ([2]; 2.5 mg/kg mR18L i.p. without LPS, 2h, n=5 rats/control group): no effects
liver morphology and histology, mR18L alone [3]: normal morphological and histological features without signs of inflammation or tissue damage
LPS-mediated iNOS elevation in liver (iNOS (NOS2) in rat liver): reduced
endotoxin activity in plasma of LPS-treated rats [4]: significantly reduced
increase of plasma PON1 activity in LPS-treated rats ([5]; n=5, P<0.05 vs baseline): 15%
LPS-mediated elevation of plasma triglyceride ([5]; n=5 rats/group): reduced
plasma cholesterol ([5]; n=5 rats/group): not affecting
reduction of plasma levels of IL-6 ([5]; n=5 rats/group, vs LPS): 57%
reduction of plasma levels of IL-10 ([5]; n=5 rats/group, vs LPS): 38%
increase of IL-10 to IL-6 ratio ([5]; not shown): 24%
reduction of plasma endotoxin activity ([5]; LAL assay, n=5 rats/group, vs LPS): 30%
atherosclerotic lesion formation [6]: inhibited
plasma cholesterol levels, mainly VLDL [6]: decreased
lytic properties relative to 18L [7]: substantially reduced lytic properties
uptake of atherogenic lipoproteins by hepatocytes (hepatocytes): able to enhance uptake
